According to ChEMBL document CHEMBL4138171, “Design, synthesis and biological evaluation of novel aryldiketo acids with enhanced antibacterial activity against multidrug resistant bacterial strains” (Eur J Med Chem, 2018):

Assays:
Staphylococcus aureus [1] = test: Antibacterial activity against Staphylococcus aureus EMRSA-15 after 16 hrs by microdilution method; format: functional; details: EMRSA-15, 16 h
Outline: (§1)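 Broth microdilution in cation-adjusted Mueller-Hinton broth (20 mg/l Ca2+, 10 mg/L Mg2+), inoculum 5×10^5 CFU/mL. Compounds from DMSO stocks, final DMSO <1%, tested over 0.12–128 µg/ml. Incubated 37 °C and read visually after 16 h. MIC is the lowest concentration with no visible growth, determined at least twice and converted to µmol/L.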

Staphylococcus aureus [2] = test: Antibacterial activity against methicillin-resistant Staphylococcus aureus NCTC 13373 after 16 hrs by microdilution method; format: functional; details: NCTC 13373, 16 h
Outline: (§2)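 Broth microdilution in cation-adjusted Mueller-Hinton broth (20 mg/l Ca2+, 10 mg/L Mg2+), inoculum 5×10^5 CFU/mL. Compounds in DMSO, solvent under 1% in well, tested over 0.12-128 µg/ml. […] Each determined at least twice; values converted to µmol/L.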

Staphylococcus aureus [3] = test: Antibacterial activity against tetracycline/methicillin-resistant Staphylococcus aureus XU212 after 16 hrs by microdilution method; format: functional; details: XU212, 16 h; outline: as §2
Bacillus subtilis = test: Antibacterial activity against Bacillus subtilis NCTC 10400 after 16 hrs by microdilution method; format: functional; details: NCTC 10400, 16 h; outline: as §1
Escherichia coli = test: Antibacterial activity against Escherichia coli NCTC 12241 after 16 hrs by microdilution method; format: functional; details: NCTC 12241, 16 h; outline: as §1
Staphylococcus aureus [4] = test: Antibacterial activity against erythromycin-resistant Staphylococcus aureus RN4220 after 16 hrs by microdilution method; format: functional; details: RN4220, 16 h; outline: as §2
Staphylococcus aureus [5] = test: Antibacterial activity against methicillin-sensitive Staphylococcus aureus NCTC 12981 after 16 hrs by microdilution method; format: functional; details: NCTC 12981, 16 h; outline: as §1
Staphylococcus aureus [6] = test: Antibacterial activity against Norfloxacin-resistant Staphylococcus aureus 1199B over-expressing NorA after 16 hrs by microdilution method; format: functional; outline: as §2
Enterococcus faecalis = test: Antibacterial activity against Enterococcus faecalis NCTC 12697 after 16 hrs by microdilution method; format: functional; details: NCTC 12697, 16 h; outline: as §1
[7] = Cytotoxicity against human MRC5 cells; format: cell-based
Staphylococcus aureus [8] = test: Potency index, ratio of norfloxacin MIC to test compound MIC for Norfloxacin-resistant Staphylococcus aureus 1199B over-expressing NorA; format: functional

For `Cc1cc(C)c(C(=O)/C=C(\O)C(=O)O)cc1C`, the MIC (Staphylococcus aureus [1]) was > 128 µg/mL, the MIC (Staphylococcus aureus [2]) was > 128 µg/mL and the MIC (Staphylococcus aureus [3]) was > 128 µg/mL. The MIC (Bacillus subtilis) was > 128 µg/mL, the MIC (Escherichia coli) was > 128 µg/mL and the MIC (Staphylococcus aureus [4]) was > 128 µg/mL. The MIC (Staphylococcus aureus [5]) was > 128 µg/mL, the MIC (Staphylococcus aureus [6]) was > 128 µg/mL and the MIC (Enterococcus faecalis) was > 128 µg/mL.

With `O=C(O)/C(O)=C/C(=O)c1ccc(N2CCOCC2)cc1` the MIC (Staphylococcus aureus [1]) was > 128 µg/mL, the MIC (Staphylococcus aureus [2]) was > 128 µg/mL and the MIC (Staphylococcus aureus [3]) was > 128 µg/mL. The MIC (Bacillus subtilis) was > 128 µg/mL, the MIC (Escherichia coli) was > 128 µg/mL and the MIC (Staphylococcus aureus [4]) was > 128 µg/mL. For the same compound, the MIC (Staphylococcus aureus [5]) was > 128 µg/mL, the MIC (Staphylococcus aureus [6]) was > 128 µg/mL and the MIC (Enterococcus faecalis) was > 128 µg/mL.

With `CN(C)c1ccc(C(=O)/C=C(\O)C(=O)O)cc1` the MIC (Staphylococcus aureus [1]) was > 128 µg/mL, the MIC (Staphylococcus aureus [2]) was > 128 µg/mL and the MIC (Staphylococcus aureus [3]) was > 128 µg/mL. The MIC (Bacillus subtilis) was > 128 µg/mL, the MIC (Escherichia coli) was > 128 µg/mL and the MIC (Staphylococcus aureus [4]) was > 128 µg/mL. The MIC (Staphylococcus aureus [5]) was > 128 µg/mL, the MIC (Staphylococcus aureus [6]) was > 128 µg/mL and the MIC (Enterococcus faecalis) was > 128 µg/mL.

`COc1c(N2C[C@@H]3CCCN[C@@H]3C2)c(F)cc2c(=O)c(C(=O)O)cn(C3CC3)c12` [MOXIFLOXACIN] gave an MIC (Staphylococcus aureus [4]) of 0.31 µM and an MIC (Staphylococcus aureus [6]) of 0.62 µM.

`CCCCc1ccc(C(=O)/C=C(\O)C(=O)O)cc1` gave an MIC (Staphylococcus aureus [1]) of 258 µM, an MIC (Staphylococcus aureus [2]) of 258 µM and an MIC (Staphylococcus aureus [3]) of 258 µM. For the same compound, the MIC (Bacillus subtilis) was > 128 µg/mL, the MIC (Escherichia coli) was > 128 µg/mL and the MIC (Staphylococcus aureus [4]) was 258 µM. For the same compound, the MIC (Staphylococcus aureus [5]) was 258 µM, the MIC (Staphylococcus aureus [6]) was 258 µM and the MIC (Enterococcus faecalis) was 129 µM.

For `CC(C)c1ccc(C(C)C)c(C(=O)/C=C(\O)C(=O)O)c1`, the MIC (Staphylococcus aureus [1]) was 232 µM, the MIC (Staphylococcus aureus [3]) was 464 µM and the MIC (Escherichia coli) was > 128 µg/mL. It also gave an MIC (Staphylococcus aureus [4]) of 464 µM and an MIC (Staphylococcus aureus [6]) of 232 µM.

For `O=C(O)/C(O)=C/C(=O)c1ccccc1`, the MIC (Escherichia coli) was > 128 µg/mL and the MIC (Staphylococcus aureus [6]) was > 2660 µM.

In the case of `Cc1ccccc1C(=O)/C=C(\O)C(=O)O`, the MIC (Staphylococcus aureus [1]) is reported as > 128 µg/mL, the MIC (Staphylococcus aureus [2]) is reported as > 128 µg/mL and the MIC (Staphylococcus aureus [3]) is reported as > 128 µg/mL. The MIC (Bacillus subtilis) was > 128 µg/mL, the MIC (Escherichia coli) was > 128 µg/mL and the MIC (Staphylococcus aureus [4]) was > 128 µg/mL. For the same compound, the MIC (Staphylococcus aureus [5]) was > 128 µg/mL, the MIC (Staphylococcus aureus [6]) was > 128 µg/mL and the MIC (Enterococcus faecalis) was > 128 µg/mL.

With `Cc1cccc(C(=O)/C=C(\O)C(=O)O)c1` the MIC (Staphylococcus aureus [1]) was > 128 µg/mL, the MIC (Staphylococcus aureus [2]) was > 128 µg/mL and the MIC (Staphylococcus aureus [3]) was > 128 µg/mL. The MIC (Bacillus subtilis) was > 128 µg/mL, the MIC (Escherichia coli) was > 128 µg/mL and the MIC (Staphylococcus aureus [4]) was > 128 µg/mL. The MIC (Staphylococcus aureus [5]) was > 128 µg/mL, the MIC (Staphylococcus aureus [6]) was > 128 µg/mL and the MIC (Enterococcus faecalis) was > 128 µg/mL.

With `O=C(O)/C(O)=C/C(=O)c1ccc(N2CCCC2)cc1` the MIC (Staphylococcus aureus [1]) was > 128 µg/mL, the MIC (Staphylococcus aureus [2]) was > 128 µg/mL and the MIC (Staphylococcus aureus [3]) was > 128 µg/mL. For the same compound, the MIC (Bacillus subtilis) was > 128 µg/mL, the MIC (Escherichia coli) was > 128 µg/mL and the MIC (Staphylococcus aureus [4]) was > 128 µg/mL. The MIC (Staphylococcus aureus [5]) was > 128 µg/mL, the MIC (Staphylococcus aureus [6]) was > 128 µg/mL and the MIC (Enterococcus faecalis) was > 128 µg/mL.

`C[C@H]1COc2c(N3CCN(C)CC3)c(F)cc3c(=O)c(C(=O)O)cn1c23` [LEVOFLOXACIN] gave an MIC (Staphylococcus aureus [4]) of 0.69 µM, an MIC (Staphylococcus aureus [6]) of 5.53 µM and an MIC (Enterococcus faecalis) of 1.4 µM.

With `O=C(O)CCC(=O)c1cc(C2CCCCC2)ccc1C1CCCCC1` the MIC (Staphylococcus aureus [1]) was 94 µM, the MIC (Staphylococcus aureus [2]) was 94 µM and the MIC (Staphylococcus aureus [3]) was 47 µM. For the same compound, the MIC (Escherichia coli) was > 128 µg/mL, the MIC (Staphylococcus aureus [4]) was 47 µM and the MIC (Staphylococcus aureus [5]) was 94 µM. For the same compound, the MIC (Staphylococcus aureus [6]) was 47 µM.

For `CC(C)c1cc(C(C)C)c(C(=O)/C=C(\O)C(=O)O)c(C(C)C)c1`, the MIC (Staphylococcus aureus [1]) was 25 µM, the MIC (Staphylococcus aureus [2]) was > 128 µg/mL and the MIC (Staphylococcus aureus [3]) was 50 µM. The MIC (Bacillus subtilis) was 25 µM, the IC90 [7] was 90 µM and the MIC (Escherichia coli) was > 128 µg/mL. The MIC (Staphylococcus aureus [4]) was 50 µM, the MIC (Staphylococcus aureus [5]) was 13 µM and the MIC (Staphylococcus aureus [6]) was 25 µM. For the same compound, the MIC (Enterococcus faecalis) was > 128 µg/mL.

For `O=C(O)/C(O)=C/C(=O)c1cccc(Br)c1`, the MIC (Staphylococcus aureus [1]) was > 128 µg/mL, the MIC (Staphylococcus aureus [2]) was > 128 µg/mL and the MIC (Staphylococcus aureus [3]) was > 128 µg/mL. For the same compound, the MIC (Bacillus subtilis) was > 128 µg/mL, the MIC (Escherichia coli) was > 128 µg/mL and the MIC (Staphylococcus aureus [4]) was > 128 µg/mL. For the same compound, the MIC (Staphylococcus aureus [5]) was > 128 µg/mL, the MIC (Staphylococcus aureus [6]) was > 128 µg/mL and the MIC (Enterococcus faecalis) was > 128 µg/mL.

For `O=C(O)/C(O)=C/C(=O)c1cccc(C(F)(F)F)c1`, the MIC (Staphylococcus aureus [1]) was > 128 µg/mL, the MIC (Staphylococcus aureus [2]) was > 128 µg/mL and the MIC (Staphylococcus aureus [3]) was > 128 µg/mL. For the same compound, the MIC (Bacillus subtilis) was > 128 µg/mL, the MIC (Escherichia coli) was > 128 µg/mL and the MIC (Staphylococcus aureus [4]) was > 128 µg/mL. For the same compound, the MIC (Staphylococcus aureus [5]) was > 128 µg/mL, the MIC (Staphylococcus aureus [6]) was > 128 µg/mL and the MIC (Enterococcus faecalis) was > 128 µg/mL.

For `CCc1cc(CC)c(C(=O)/C=C(\O)C(=O)O)c(CC)c1`, the MIC (Staphylococcus aureus [1]) was 232 µM, the Ratio (Staphylococcus aureus [8]) was 10 and the MIC (Staphylococcus aureus [3]) was 232 µM. The MIC (Escherichia coli) was > 128 µg/mL, the MIC (Staphylococcus aureus [4]) was 232 µM and the MIC (Staphylococcus aureus [6]) was 116 µM.

With `COc1ccccc1C(=O)/C=C(\O)C(=O)O` the MIC (Staphylococcus aureus [1]) was > 128 µg/mL, the MIC (Staphylococcus aureus [2]) was > 128 µg/mL and the MIC (Staphylococcus aureus [3]) was > 128 µg/mL. The MIC (Bacillus subtilis) was > 128 µg/mL, the MIC (Escherichia coli) was > 128 µg/mL and the MIC (Staphylococcus aureus [4]) was > 128 µg/mL. The MIC (Staphylococcus aureus [5]) was > 128 µg/mL, the MIC (Staphylococcus aureus [6]) was > 128 µg/mL and the MIC (Enterococcus faecalis) was > 128 µg/mL.
